Variants at the floor of the assay were thinned out.

First the molecules themselves.
B1: tRNA (parent)
chain: GUUCCGUUGGCGUAAUGGUAACGCGUCUCCCUCCUAAGGAGAAGACUGCGGGUUCGAGUCCCGUACGGAACG

The variants in the data set derive from B1. Put plainly: yeast fitness relative to wild type (ratio to wild type); higher = fitter; tRNA-Arg(CCU), competitive growth, 37 C, YPD. In a few lines: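 Variants of the tRNA-Arg(CCU) gene, chemically synthesised with a 3% per-site mutation rate at 69 sites, were placed at the native genomic locus in Saccharomyces cerevisiae. The pooled strains were competed in YPD at 37°C for 24 hours in six parallel replicates. Gene amplicons from the start population and from each end population were read by 100-nucleotide paired-end sequencing. Darwinian fitness relative to wild type came from changes in genotype frequencies; genotypes needed ≥ 100 starting reads, and estimates < 0.5 were set to 0.5.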
For the variant A14U U19A A36C, the yeast fitness was at most 0.5. For A14G G38A the value was 0.799. The value for A14U U26G C49G was at most 0.5; that for A14G C27U U47A C62U was 0.566; that for A14G C30A A42G G44A was 0.569. On to A14C U28C A40G C55A A57C C62U, for which the yeast fitness is at most 0.5. Regarding A14U A21G C29G U59A, the yeast fitness was at most 0.5. For the variant A14G G41A A70G, the yeast fitness came to 0.638.

Regarding A14C U19G G44C C62G, the yeast fitness was at most 0.5. For the variant A14C A36G G41A G48C U59C A70C, the yeast fitness was at most 0.5. Regarding A14C G18A A20U, the yeast fitness is at most 0.5.

Regarding A14G A42U C62U A70C, the yeast fitness was at most 0.5. For A14C A15C U16C C27U C29A C34G G50C the value was at most 0.5. For A14G U26G the value was 0.81. Take A14U G18A: the yeast fitness is at most 0.5.

Turning to A14C C24G G41A G44A U53A C66U, the yeast fitness is at most 0.5. With A14G C49G A69U A70C, the yeast fitness is 0.618. For A14G A43G the value was 0.932; for A14G A21U U47G C49G G56C, at most 0.5. For the variant A14U G17C C30G G41C A42C U47C G50A C62A, the yeast fitness is at most 0.5.

On to A14G U26C A37G C61U G68A, for which the yeast fitness was at most 0.5. For A14G U35A G56A C66U the value was at most 0.5; for A14C C24A C61A, at most 0.5.

In the case of A14G A21C G63C, the yeast fitness worked out at 0.546.

In the case of A14C C49G A70U, the yeast fitness is at most 0.5. For A14G A42U G44C U54A the value was at most 0.5; for A14G A15G C33G C34U A43C C49G C61G C66U A69U, at most 0.5; for A14G C22A C27A C29U A42C A70C, at most 0.5. Take A14U G41C: the yeast fitness is 0.565.

As to A14U C30U C55G, the yeast fitness is at most 0.5. For the variant A14C A45U A69U, the yeast fitness came out at 0.619. For A14C A20G A45C A57C the value was at most 0.5; for A14C A40U C55G C61U C66U, at most 0.5; for A14G C46U G50C G51A C55U A57U C62G A70U, at most 0.5.

Turning to A14U A36C U53C A69C, the yeast fitness was at most 0.5. For A14C A69C the value was 0.654. With A14G G58A, the yeast fitness is 0.836. Regarding A14U U16A C22U C24A G67A A69C, the yeast fitness was 0.67. For A14G C30U the value was 0.81.

In the case of A14G A43C A45G, the yeast fitness is 0.585.

On to A14C G39A, for which the yeast fitness was found to be 0.754. The value for A14G C24U C55U G67C was at most 0.5; that for A14C C22U U32A C34U C66U was 0.576; that for A14G A65U was 0.737. Regarding A14G A65C, the yeast fitness is 0.903.

Take A14U A15C C31G A43U: the yeast fitness was 0.627. The value for A14G U32A was 0.554; that for A14C C27U C30U C34A C62A was at most 0.5; that for A14U C33U A36U G41C was at most 0.5. For the variant A14U A20C A37C C49G, the yeast fitness was at most 0.5. For A14U U59A the value was 0.583; for A14G U32C C55U, at most 0.5.

Regarding A14U A43G, the yeast fitness was 0.537. For A14G A36C A57C G68A the value was at most 0.5; for A14C A20C G67A, at most 0.5; for A14G C22A C27G A42U, at most 0.5. For A14G C27G U54C the value was at most 0.5; for A14C C22G G67A, at most 0.5. Take A14G C24G C66U: the yeast fitness was at most 0.5. Consider A14G C30A C34A A43C C60G C62A, for which the yeast fitness is at most 0.5. A14C C61G: the yeast fitness came out at 0.536. The value for A14G G67A was 0.821; that for A14G U35G C55A G63A was at most 0.5; that for A14G C24U A43U A65C was at most 0.5. The value for A14C C24U A40U C55G was at most 0.5. For A14G C27U U28C the value was 0.541; for A14U G39A, 0.671.

Take A14G A42G G48C: the yeast fitness was determined as 0.568. With A14C C30A C31G U64A, the yeast fitness was 0.584. For A14C A15U C30U C34G A43G G48C C49U C61U the value was at most 0.5. For A14C C46G C60G the value was at most 0.5; for A14G C22U A70C, at most 0.5; for A14C G39C C60U, at most 0.5.

As for A14G C55A A57U G58C A69U, the yeast fitness is at most 0.5.

For U13G U47C, the yeast fitness was 1.02. For the variant A14C U19G C31G C33U A42G U64C A65G A69C, the yeast fitness was at most 0.5.

Turning to A14U G17A A43C C46U, the yeast fitness was at most 0.5.

Consider A14C A15U C34G G50A, for which the yeast fitness was at most 0.5. For A14C C22U A70G the value was at most 0.5; for A14U C27U C55G, 0.517; for A14G A57C, 0.555.

Consider A14G G18C C30G G52C C61A, for which the yeast fitness was at most 0.5.

In the case of A14C A20U C31U G38C G67A, the yeast fitness was 0.53. For A14U C30A A43U the value was at most 0.5.

For A14C G50A C55G C62A, the yeast fitness was determined as 0.692.

For A14U C22A, the yeast fitness was found to be 0.668. For A14G G23C A70U the value was 0.564. In the case of A14G U19C G68A, the yeast fitness was 0.559. The value for A14G G50U G67C was at most 0.5; that for A14C G17A was 0.679; that for A14C A57C C62U was at most 0.5.

For A14U A21U G67C, the yeast fitness is 0.596. For A14U A40U U54A A70G the value was 0.568; for A14U G25A, 0.686.

As to A14C C27U C34G G51A G67U, the yeast fitness is at most 0.5. The value for A14C G68C was 0.687; that for A14C G67A was 0.695; that for A14C A40C U47C A57C was at most 0.5.

As to A14G C24U G56A, the yeast fitness is 0.813.

Consider A14U G18A C30A, for which the yeast fitness was at most 0.5.

Take A14U C49U: the yeast fitness came out at 0.629. For A14C U16G C29U U54C the value was at most 0.5. The value for A14G U26G A43C G68A was at most 0.5. For A14U G17C A70G the value was at most 0.5; for A14U C60G A70C, at most 0.5; for A14U U64C A65G, 0.567. For A14C U19C C33G, the yeast fitness is 0.641. The value for A14U U19A A21C G48C A70G was 0.505; that for A14U U19A A21C G48C G63A A70G was at most 0.5; that for A14U A42U C49U C61U C66U was at most 0.5.

A14C U35C: the yeast fitness amounted to 0.695. For A14C A37C A65U the value was at most 0.5; for A14G C29U G39A C49U G56C, at most 0.5; for A14U U16A U26G C29G G67C, at most 0.5. The value for A14C A21G A37C G50A A57C was at most 0.5. As to A14G C24G C31U, the yeast fitness was at most 0.5.

In the case of U13G U35G A40G G58C A65U, the yeast fitness is at most 0.5. Regarding A14G A43G C60U C62U A70C, the yeast fitness is at most 0.5.

As for A14G C24A, the yeast fitness was found to be 0.666. The value for A14C C62U was 0.853; that for A14U A21C C22U C33G A45G C46G G52C was at most 0.5; that for A14C U19G U59C A69G was at most 0.5.

For A14U A57C U59A, the yeast fitness came to 0.703. The value for A14U A15G C55G C61G was 0.637.

Turning to A14G A42C G50A A70C, the yeast fitness is 0.593. For A14G C46U the value was 0.886; for A14C A37C G51A U59A, 0.56.

As for A14U U19C C29U C30A A45C, the yeast fitness is at most 0.5. With A14G G41C C46A, the yeast fitness came out at 0.791. For A14C U19A the value was 0.602; for A14C G52C A57C G63C, at most 0.5. The value for A14C C22U C34A was at most 0.5.

Turning to A14G C22U C34U U35A C55A, the yeast fitness was at most 0.5. As for A14G A15U, the yeast fitness amounted to 0.704.

Regarding A14C A65U, the yeast fitness amounted to 0.62.

As for A14C A65C, the yeast fitness came to 0.635. For A14C A70G the value was 0.749; for A14U A45C C49U A65C, at most 0.5; for A14U U26A, 0.694. For A14U A70U the value was 0.713. Regarding A14G C30U G39A C60G, the yeast fitness was at most 0.5. A14U A21U: the yeast fitness came to 0.547. The value for A14U A21C was 0.705. The value for A14C A45G was 0.611; that for A14C C24U U35C C46G G52A C61A was 0.535; that for A14U C30G A40G C66U was at most 0.5. Consider A14U C29A C49A A69U, for which the yeast fitness is at most 0.5. For A14C G48C C55U G63U the value was at most 0.5; for A14C U16C A21G C29A C34U A69U, at most 0.5; for A14U U28A G67C, at most 0.5. The value for A14U A42U was 0.652; that for A14U A42G was 0.529; that for A14G C55G A57C was 0.598. For A14G C22A C27A C29U A42C G63C the value was at most 0.5; for A14U C24G U54G, at most 0.5. As to A14G A21C C30G C55G, the yeast fitness was determined as 0.533. The value for A14C G51C was 0.53; that for A14U C31A C46U G48A C49U was at most 0.5; that for A14C C49A G58U was at most 0.5.

As to A14U A15G C34G, the yeast fitness was at most 0.5. The value for A14C A21U A42C G58C was at most 0.5; that for A14C C24U G51C U54A was at most 0.5.

In the case of A14U C46U G48C G63A G68A, the yeast fitness was at most 0.5.

In the case of A14U G17C C24A C30G C62A A70U, the yeast fitness is at most 0.5. In the case of A14C U28A C61G A69G, the yeast fitness is at most 0.5. For A14G G48C the value was 0.701; for A14G C34G A43C G58U A65U, at most 0.5.

Values taken from the RNAGym collection of RNA variant scans (doi:10.1126/science.aae0568).
